# Experimental data from ChEMBL document CHEMBL1138845, “Design of non-nucleoside inhibitors of HIV-1 reverse transcriptase with improved drug resistance properties. 2” (J Med Chem, 2004).
# How the values were obtained:
# HeLa [1] = test: Inhibitory concentration against human immunodeficiency virus type 1 (with Y181C resistant mutation) was determined in HeLa-CD4 MAGI assay; type: functional, cell-based
# In short: (§1)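 Tested against a panel of recombinant, isogenic HIV-1 viruses, wild type and NNRTI-resistant strains carrying engineered single or double RT mutations. The readout was IC50.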
# HeLa [2] = test: Inhibitory concentration against human immunodeficiency virus type 1 (with Y188C resistant mutation) was determined in HeLa-CD4 MAGI assay; type: functional, cell-based; in short: as §1
# HeLa [3] = test: Inhibitory concentration against human immunodeficiency virus type 1 (with K103N resistant mutation) was determined in HeLa-CD4 MAGI assay; type: functional, cell-based; in short: as §1
# HeLa [4] = test: Inhibitory concentration against human immunodeficiency virus type 1 (with K103N/G190A resistant mutation) was determined in HeLa-CD4 MAGI assay; type: functional, cell-based; in short: as §1
# HeLa [5] = test: Inhibitory concentration against human immunodeficiency virus type 1 (with G190A resistant mutation) was determined in HeLa-CD4 MAGI assay; type: functional, cell-based; in short: as §1
# MT4 [6] = test: Inhibitory concentration against nevirapine resistant strain (with Y181C mutation in HIV-1 RT gene) of human immunodeficiency virus type 1 was determined by MT-4 assay; type: functional, cell-based
# HeLa [7] = test: Inhibitory concentration against human immunodeficiency virus type 1 (with V108I/Y181C resistant mutation) was determined in HeLa-CD4 MAGI assay; type: functional, cell-based; in short: as §1
# MT4 [8] = test: Ratio of cytotoxic concentration to that of inhibitory concentration as selectivity index was determined by MT-4 assay; type: functional, Homo sapiens
# In short: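 Index is the IC50 in uninfected MT4 cells divided by the antiviral IC50 in MT4 cells infected with wild-type HIV-1 or the nevirapine-resistant strain carrying RT mutation Y181C.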
# HeLa [9] = test: Inhibitory concentration against human immunodeficiency virus type 1 (with K103N/Y181C resistant mutation) was determined in HeLa-CD4 MAGI assay; type: functional, cell-based; in short: as §1
# HeLa [10] = test: Inhibitory concentration against human immunodeficiency virus type 1 (with V108I resistant mutation) was determined in HeLa-CD4 MAGI assay; type: functional, cell-based; in short: as §1
# [11] = system: Human immunodeficiency virus 1; test: Inhibitory concentration against wild type human immunodeficiency virus type 1 was determined by recombinant virus assay; type: functional, organism-based
# In short: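 Isogenic recombinant HIV-1 carrying wild-type RT, tested in parallel with a panel of NNRTI-resistant RT mutants built on the same background; activity reported as IC50.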
# HeLa [12] = test: Inhibitory concentration against human immunodeficiency virus type 1 (with K103N/V108I resistant mutation) was determined in HeLa-CD4 MAGI assay; type: functional, cell-based; in short: as §1
# HeLa [13] = test: Inhibitory concentration against human immunodeficiency virus type 1 (with V106A/Y181C resistant mutation) was determined in HeLa-CD4 MAGI assay; type: functional, cell-based; in short: as §1
# HeLa [14] = test: Inhibitory concentration against human immunodeficiency virus type 1 (with V106A resistant mutation) was determined in HeLa-CD4 MAGI assay; type: functional, cell-based; in short: as §1
# MT4 [15] = test: Inhibitory concentration against wild type human immunodeficiency virus type 1 was determined by MT-4 assay; type: functional, cell-based
SMILES,IC50 (HeLa [1]),IC50 (HeLa [2]),IC50 (HeLa [3]),IC50 (HeLa [4]),IC50 (HeLa [5]),IC50 (MT4 [6]),IC50 (HeLa [7]),Ratio (MT4 [8]),IC50 (HeLa [9]),IC50 (HeLa [10]),IC50 [11],IC50 (HeLa [12]),IC50 (HeLa [13]),IC50 (HeLa [14]),IC50 (MT4 [15])
CC(C)c1c(OC#CC2CC2)c2cc(F)ccc2[nH]c1=O,15 nM,23 nM,400 nM,100 nM,5 nM,25 nM,11 nM,16000,620 nM,26 nM,10 nM,720 nM,220 nM,150 nM,–
Cc1c(O)nc2ccc(F)cc2c1OCC1CCC1,> 2000 nM,840 nM,> 2000 nM,> 2000 nM,250 nM,3900 nM,> 2000 nM,>8000,> 2000 nM,1700 nM,610 nM,> 2000 nM,> 2000 nM,> 2000 nM,990 nM
CCC(C)c1c(O)nc2ccc(Cl)cc2c1OC1CCCC1 (stereo not drawn),320 nM,670 nM,970 nM,> 2000 nM,~2000 nM,290 nM,> 2000 nM,>40000,> 2000 nM,1100 nM,9.3 nM,> 2000 nM,~2000 nM,> 2000 nM,9 nM
CCOc1c(O)nc2ccc(F)cc2c1OCC1CCC1,> 2000 nM,360 nM,> 2000 nM,> 2000 nM,86 nM,1070 nM,> 2000 nM,>8000,> 2000 nM,1500 nM,580 nM,> 2000 nM,> 2000 nM,> 2000 nM,470 nM
CCCc1c(O)nc2ccc(Cl)cc2c1OCC1CCC1,> 2000 nM,16 nM,980 nM,1300 nM,15 nM,390 nM,600 nM,>40000,> 2000 nM,77 nM,36 nM,> 2000 nM,630 nM,124 nM,72 nM
CCCc1c(O)nc2ccc(C#N)cc2c1OC1CCCC1,1700 nM,52 nM,> 2000 nM,> 2000 nM,1 nM,2000 nM,> 2000 nM,>40000,> 2000 nM,240 nM,65 nM,> 2000 nM,> 2000 nM,1300 nM,120 nM
N#Cc1c(O)nc2ccccc2c1OCC1CCC1,> 2000 nM,> 2000 nM,> 2000 nM,> 2000 nM,> 2000 nM,> 8000 nM,> 2000 nM,>8000,> 2000 nM,> 2000 nM,> 2000 nM,> 2000 nM,> 2000 nM,> 2000 nM,> 8000 nM
CC(C)c1c(O)nc2ccc(F)cc2c1OCC1CCC1,280 nM,30 nM,1700 nM,530 nM,16 nM,230 nM,700 nM,>500,> 2000 nM,440 nM,49 nM,> 2000 nM,> 2000 nM,1900 nM,26 nM
CCCc1c(O)nc2ccccc2c1OC1CCCC1,630 nM,180 nM,> 2000 nM,> 2000 nM,270 nM,3900 nM,> 2000 nM,>40000,> 2000 nM,1220 nM,350 nM,> 2000 nM,> 2000 nM,> 2000 nM,380 nM
CCCc1c(O)nc2ccc(Cl)cc2c1OC1CCCC1,> 2000 nM,31 nM,> 2000 nM,> 2000 nM,25 nM,1700 nM,670 nM,>40000,> 2000 nM,200 nM,60 nM,> 2000 nM,> 2000 nM,270 nM,96 nM
O=C1Nc2ccc(Cl)cc2[C@@](C#CC2CC2)(C(F)(F)F)O1 [EFAVIRENZ],2 nM,1 nM,23 nM,552 nM,7 nM,–,3 nM,–,43 nM,–,–,–,3 nM,1 nM,–
